Source: PMC9350903 (ACS chemical neuroscience, 2021)
pIC50, pKd: −log10 of the molar value. Where “and” joins values, the source holds several entries; their conditions need not be identical. Equal values may be shown once. One block for each compound: values may come before it.

What was measured:
CSF-1R [1] = molecular target: T1, CSF-1R (Rattus norvegicus, UniProt Q00495); assay: [^3H]CPPC autoradiography in intrastriatal LPS rat brain tissues; type: binding; conditions: for inhibition of [^3H]CPPC binding: 10 μM competitor
T1 sequence (Q00495 20-978): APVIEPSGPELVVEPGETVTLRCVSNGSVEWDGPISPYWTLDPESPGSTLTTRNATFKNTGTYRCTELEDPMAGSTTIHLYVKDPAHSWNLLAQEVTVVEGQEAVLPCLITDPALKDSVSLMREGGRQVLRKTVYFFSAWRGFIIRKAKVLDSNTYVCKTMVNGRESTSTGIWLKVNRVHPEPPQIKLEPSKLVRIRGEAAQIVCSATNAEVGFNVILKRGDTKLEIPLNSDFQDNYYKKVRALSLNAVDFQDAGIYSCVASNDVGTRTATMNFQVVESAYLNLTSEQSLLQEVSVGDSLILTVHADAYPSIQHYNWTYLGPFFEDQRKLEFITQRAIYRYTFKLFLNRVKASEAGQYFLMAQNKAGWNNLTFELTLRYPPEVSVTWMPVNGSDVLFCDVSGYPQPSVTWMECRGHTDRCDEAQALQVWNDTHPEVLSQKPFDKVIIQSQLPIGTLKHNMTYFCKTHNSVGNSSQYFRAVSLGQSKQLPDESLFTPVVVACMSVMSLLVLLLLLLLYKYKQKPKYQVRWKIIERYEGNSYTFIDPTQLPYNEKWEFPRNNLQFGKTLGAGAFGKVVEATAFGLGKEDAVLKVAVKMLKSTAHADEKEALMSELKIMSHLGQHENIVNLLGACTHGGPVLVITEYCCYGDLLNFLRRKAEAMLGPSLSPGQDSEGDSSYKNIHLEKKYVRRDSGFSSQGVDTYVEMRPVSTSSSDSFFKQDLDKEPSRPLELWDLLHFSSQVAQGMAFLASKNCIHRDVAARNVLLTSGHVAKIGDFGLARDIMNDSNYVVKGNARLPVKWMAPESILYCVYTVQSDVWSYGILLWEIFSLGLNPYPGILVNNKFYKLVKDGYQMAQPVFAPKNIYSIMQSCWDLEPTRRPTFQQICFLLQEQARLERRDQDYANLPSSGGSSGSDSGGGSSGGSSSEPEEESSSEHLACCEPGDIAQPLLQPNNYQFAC

CSF-1R [2] = molecular target: T2, CSF-1R (Mus musculus, UniProt P09581); assay: [^3H]CPPC autoradiography in i.p. LPS mouse spleen tissues; type: binding
T2 sequence (P09581 20-977): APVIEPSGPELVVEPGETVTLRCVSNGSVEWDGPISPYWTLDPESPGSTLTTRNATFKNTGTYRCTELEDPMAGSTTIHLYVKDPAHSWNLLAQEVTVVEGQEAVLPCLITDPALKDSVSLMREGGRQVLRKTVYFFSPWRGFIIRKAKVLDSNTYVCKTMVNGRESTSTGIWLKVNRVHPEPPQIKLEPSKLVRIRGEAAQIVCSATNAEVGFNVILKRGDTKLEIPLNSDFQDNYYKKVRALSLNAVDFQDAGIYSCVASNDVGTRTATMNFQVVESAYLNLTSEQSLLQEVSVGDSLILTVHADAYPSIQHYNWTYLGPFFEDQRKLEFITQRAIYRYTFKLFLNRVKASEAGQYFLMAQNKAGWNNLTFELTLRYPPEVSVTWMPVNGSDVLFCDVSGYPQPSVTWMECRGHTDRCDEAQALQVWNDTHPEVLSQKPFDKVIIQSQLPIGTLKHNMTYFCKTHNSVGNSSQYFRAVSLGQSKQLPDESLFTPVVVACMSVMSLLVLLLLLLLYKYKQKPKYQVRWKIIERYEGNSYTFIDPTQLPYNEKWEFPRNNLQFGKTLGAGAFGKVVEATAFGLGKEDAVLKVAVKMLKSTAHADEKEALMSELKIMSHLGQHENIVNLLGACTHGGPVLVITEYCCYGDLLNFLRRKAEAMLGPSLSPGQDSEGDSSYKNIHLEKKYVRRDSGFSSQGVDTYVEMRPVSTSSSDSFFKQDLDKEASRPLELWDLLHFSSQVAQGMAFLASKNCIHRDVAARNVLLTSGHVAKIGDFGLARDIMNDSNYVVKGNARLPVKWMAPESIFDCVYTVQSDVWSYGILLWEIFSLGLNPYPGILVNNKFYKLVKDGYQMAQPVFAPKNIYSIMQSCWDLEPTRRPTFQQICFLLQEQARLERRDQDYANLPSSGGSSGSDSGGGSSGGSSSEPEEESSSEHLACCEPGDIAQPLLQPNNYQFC

403 known kinases = assay: scanMAX KINOMEscan profile; type: binding; conditions: 10 μM unlabeled CPPC; number of kinases hit of number tested
Summary of the method: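 Outsourced scanMAX KINOMEscan competition-binding profile of 403 kinases. Unlabeled test compound was tested at 10 μM, and kinases with off-target binding were identified.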

[3] = molecular target: T3, serotonin 5-HT3A receptor (Homo sapiens, UniProt P46098); assay: Eurofins DiscoverX SAFETYscan CNS safety panel
T3 sequence (P46098 24-478): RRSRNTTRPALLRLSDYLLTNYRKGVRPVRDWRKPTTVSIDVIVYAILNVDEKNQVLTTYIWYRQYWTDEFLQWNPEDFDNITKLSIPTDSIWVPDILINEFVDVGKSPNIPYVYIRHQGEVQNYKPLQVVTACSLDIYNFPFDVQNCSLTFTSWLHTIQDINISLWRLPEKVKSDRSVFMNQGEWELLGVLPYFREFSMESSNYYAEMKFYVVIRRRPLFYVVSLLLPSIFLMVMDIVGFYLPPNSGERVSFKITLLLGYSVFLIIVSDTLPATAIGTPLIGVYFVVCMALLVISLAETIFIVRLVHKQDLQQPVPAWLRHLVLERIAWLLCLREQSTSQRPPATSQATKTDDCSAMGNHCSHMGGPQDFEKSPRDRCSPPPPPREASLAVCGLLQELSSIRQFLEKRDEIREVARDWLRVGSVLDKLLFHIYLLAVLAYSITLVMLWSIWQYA

[4] = molecular target: α4β2 nicotinic acetylcholine receptor (Homo sapiens, UniProt P17787+P43681); assay: Eurofins DiscoverX SAFETYscan CNS safety panel
[5] = molecular target: NAV 1.5 sodium-gated channel (Homo sapiens, UniProt Q14524); assay: Eurofins DiscoverX SAFETYscan CNS safety panel
insulin receptor = insulin receptor (Homo sapiens, UniProt P06213); assay: Eurofins DiscoverX SAFETYscan CNS safety panel
[6] = molecular target: Tyrosine protein kinase LCK (Homo sapiens, UniProt P06239); assay: Eurofins DiscoverX SAFETYscan CNS safety panel
[7] = molecular target: vascular endothelial growth factor receptor 2 (Homo sapiens, UniProt P35968); assay: Eurofins DiscoverX SAFETYscan CNS safety panel
CSF-1R [8] = conditions: [^11C]CPPC autoradiography in AD tissues; cited from earlier work
Kit = conditions: cited from earlier work
Axl = conditions: cited from earlier work
TrkA = conditions: cited from earlier work
Flt-3 = conditions: cited from earlier work
IRKβ = conditions: cited from earlier work
c-kit = conditions: cited from earlier work
[9] = oral administration; non-human primates; cited from earlier work
CSF-1R [10] = conditions: cited from earlier work
CSF-1R [11] = molecular target: T2, CSF-1R; assay: [^3H]CPPC autoradiography in GBM mouse model brain tissue; type: binding; conditions: mouse GBM brain sections; 18 nM [^3H]CPPC; defined using unlabeled 10 μM CPPC
Summary of the method: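 Male-unspecified mice received a unilateral intrastriatal injection of 2.5e6 […] cells. Tumour-bearing mice were selected by MRI on day 10 and killed 9 days later. Brains were fresh-frozen and cut at 10 μm. Sections were incubated with tritiated test compound in 100% FBS for 2 h at room temperature. Non-specific binding used 10 μM unlabeled compound. Sections were washed in 0.5% BSA at 4 °C, then water at 4 °C, exposed to a phosphor screen for 5 days and analysed by ROI.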

CSF-1R [12] = assay: No-Wash Assay with [^3H]CPPC in LPS-treated spleen and LPS injected brains; type: binding; conditions: LPS-treated spleen, 7-day and 30-day post LPS injected brains
[13] = Storage stability of [^3H]CPPC; type: physicochemical; conditions: stored at −20 °C in ethanol; over the first 6 months
Summary of the method: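 Tritiated test compound (80 Ci/mmol; 1 mCi/mL stock) was stored in ethanol at −20 °C. Decomposition was measured at 2, 4 and 6 months.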

TSPO [14] = molecular target: TSPO (Rattus norvegicus, UniProt P16257); assay: [^3H]PBR28 autoradiography in intrastriatal LPS rat brain tissues; type: binding
TSPO [15] = molecular target: T4, TSPO (Mus musculus, UniProt P50637); assay: [^3H]PBR28 autoradiography in GBM mouse model brain tissue; type: binding
Summary of the method: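 Mice received an intrastriatal injection of 2.5e6 […] cells and were killed 19 days later. Fresh-frozen brain sections were incubated with 3 nM tritiated TSPO radioligand (total binding) and read by phosphor-screen autoradiography. Adjacent sections were immunostained for IBA-1. Tumour was located by anti-luciferase staining.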

TSPO [16] = molecular target: T4, TSPO; assay: [^3H]PBR28 autoradiography in i.p. LPS mouse spleen tissues; type: binding
Summary of the method: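 C57bl/6 male mice, 10 weeks old, received LPS 1 mg/kg i.p. in saline for 3 or 4 consecutive days and were killed on day 5 or 6. Spleens were slow-frozen on dry ice and sectioned. Sections were incubated with ascending concentrations of tritiated TSPO radioligand in 100% FBS for 2 h at room temperature, then washed. […] Bmax and Kd came from non-linear regression of phosphor-screen ROI data.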

TSPO [17] = assay: No-Wash Assay with [^3H]PBR28 in LPS-treated spleen and LPS injected brains; type: binding; conditions: LPS-treated spleen, 7-day and 30-day post LPS injected brains
[18] = ipsilateral hemisphere of 30-day LPS rat brain, [^3H]CPPC 3 nM
[19] = [^3H]CPPC saturation in i.p. LPS mouse spleen
[20] = 7-day post-LPS injection rat brain, [^3H]CPPC 3.5 nM, mean ± sd
[21] = rats sacrificed 30-days post-surgery
[22] = [^3H]PBR28 saturation in i.p. LPS mouse spleen

Sequence of NAV 1.5 sodium-gated channel (Q14524 whole entry): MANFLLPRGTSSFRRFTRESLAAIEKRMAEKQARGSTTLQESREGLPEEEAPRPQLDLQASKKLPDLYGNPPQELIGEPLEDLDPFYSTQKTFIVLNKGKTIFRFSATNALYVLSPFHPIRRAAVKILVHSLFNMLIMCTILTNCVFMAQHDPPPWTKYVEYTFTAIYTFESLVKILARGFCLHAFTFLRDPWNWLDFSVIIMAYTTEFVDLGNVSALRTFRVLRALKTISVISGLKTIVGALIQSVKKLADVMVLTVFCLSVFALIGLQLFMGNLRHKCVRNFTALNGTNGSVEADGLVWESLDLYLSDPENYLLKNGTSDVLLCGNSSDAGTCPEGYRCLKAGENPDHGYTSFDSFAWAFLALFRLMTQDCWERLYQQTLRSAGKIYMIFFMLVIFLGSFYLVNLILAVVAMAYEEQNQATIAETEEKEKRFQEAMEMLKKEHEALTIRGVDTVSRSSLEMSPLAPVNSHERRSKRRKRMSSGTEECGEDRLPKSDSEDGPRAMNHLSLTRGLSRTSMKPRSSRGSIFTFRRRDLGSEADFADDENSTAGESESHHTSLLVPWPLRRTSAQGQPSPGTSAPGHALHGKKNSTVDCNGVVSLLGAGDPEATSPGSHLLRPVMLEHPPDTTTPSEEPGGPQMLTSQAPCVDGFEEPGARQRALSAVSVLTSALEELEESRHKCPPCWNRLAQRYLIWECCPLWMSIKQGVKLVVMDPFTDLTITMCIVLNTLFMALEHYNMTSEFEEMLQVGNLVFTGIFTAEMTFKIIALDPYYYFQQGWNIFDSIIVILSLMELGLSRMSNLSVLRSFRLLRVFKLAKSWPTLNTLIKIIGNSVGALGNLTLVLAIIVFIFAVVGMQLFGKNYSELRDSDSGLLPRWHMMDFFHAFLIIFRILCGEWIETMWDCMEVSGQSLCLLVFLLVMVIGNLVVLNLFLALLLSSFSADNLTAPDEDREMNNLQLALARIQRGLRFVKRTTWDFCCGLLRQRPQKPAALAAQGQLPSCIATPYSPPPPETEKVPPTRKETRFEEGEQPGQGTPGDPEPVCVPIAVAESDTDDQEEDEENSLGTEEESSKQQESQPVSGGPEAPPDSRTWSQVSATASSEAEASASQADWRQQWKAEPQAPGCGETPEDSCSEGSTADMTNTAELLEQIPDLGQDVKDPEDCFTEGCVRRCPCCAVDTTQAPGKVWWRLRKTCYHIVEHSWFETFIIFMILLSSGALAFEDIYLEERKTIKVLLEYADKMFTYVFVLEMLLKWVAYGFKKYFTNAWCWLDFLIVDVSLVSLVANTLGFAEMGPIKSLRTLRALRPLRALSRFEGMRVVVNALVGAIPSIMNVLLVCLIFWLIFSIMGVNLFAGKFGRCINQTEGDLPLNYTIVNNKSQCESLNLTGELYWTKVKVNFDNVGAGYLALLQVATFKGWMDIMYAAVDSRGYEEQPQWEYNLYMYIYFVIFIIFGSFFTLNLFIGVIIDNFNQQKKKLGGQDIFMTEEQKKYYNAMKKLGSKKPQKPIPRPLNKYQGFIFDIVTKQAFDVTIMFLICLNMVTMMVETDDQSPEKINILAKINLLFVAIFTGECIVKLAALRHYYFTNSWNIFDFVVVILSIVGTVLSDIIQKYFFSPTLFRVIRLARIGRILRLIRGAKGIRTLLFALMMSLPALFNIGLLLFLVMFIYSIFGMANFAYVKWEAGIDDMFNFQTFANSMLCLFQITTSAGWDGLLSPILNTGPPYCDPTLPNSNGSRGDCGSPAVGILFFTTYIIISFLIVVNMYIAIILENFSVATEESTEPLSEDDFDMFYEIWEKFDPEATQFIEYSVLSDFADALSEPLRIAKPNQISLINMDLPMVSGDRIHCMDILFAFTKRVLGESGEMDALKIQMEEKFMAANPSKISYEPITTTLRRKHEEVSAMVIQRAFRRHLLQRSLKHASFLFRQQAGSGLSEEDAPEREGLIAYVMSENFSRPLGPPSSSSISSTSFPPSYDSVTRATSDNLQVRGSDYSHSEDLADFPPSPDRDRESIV
Sequence of Tyrosine protein kinase LCK (P06239 whole entry): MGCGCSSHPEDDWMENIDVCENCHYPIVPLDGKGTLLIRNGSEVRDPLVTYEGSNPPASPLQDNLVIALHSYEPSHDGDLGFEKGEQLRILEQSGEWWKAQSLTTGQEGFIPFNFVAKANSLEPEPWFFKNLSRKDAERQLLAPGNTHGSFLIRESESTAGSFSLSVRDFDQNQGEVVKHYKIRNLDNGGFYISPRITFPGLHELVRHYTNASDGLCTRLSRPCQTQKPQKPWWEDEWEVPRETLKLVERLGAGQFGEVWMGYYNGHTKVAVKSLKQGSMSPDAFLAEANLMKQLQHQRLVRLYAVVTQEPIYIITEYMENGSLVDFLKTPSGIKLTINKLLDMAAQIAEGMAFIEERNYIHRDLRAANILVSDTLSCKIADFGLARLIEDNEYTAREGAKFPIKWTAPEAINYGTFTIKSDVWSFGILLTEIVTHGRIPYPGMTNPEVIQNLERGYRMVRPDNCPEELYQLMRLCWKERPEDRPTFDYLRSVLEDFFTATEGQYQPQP
Sequence of insulin receptor (P06213 28-1382): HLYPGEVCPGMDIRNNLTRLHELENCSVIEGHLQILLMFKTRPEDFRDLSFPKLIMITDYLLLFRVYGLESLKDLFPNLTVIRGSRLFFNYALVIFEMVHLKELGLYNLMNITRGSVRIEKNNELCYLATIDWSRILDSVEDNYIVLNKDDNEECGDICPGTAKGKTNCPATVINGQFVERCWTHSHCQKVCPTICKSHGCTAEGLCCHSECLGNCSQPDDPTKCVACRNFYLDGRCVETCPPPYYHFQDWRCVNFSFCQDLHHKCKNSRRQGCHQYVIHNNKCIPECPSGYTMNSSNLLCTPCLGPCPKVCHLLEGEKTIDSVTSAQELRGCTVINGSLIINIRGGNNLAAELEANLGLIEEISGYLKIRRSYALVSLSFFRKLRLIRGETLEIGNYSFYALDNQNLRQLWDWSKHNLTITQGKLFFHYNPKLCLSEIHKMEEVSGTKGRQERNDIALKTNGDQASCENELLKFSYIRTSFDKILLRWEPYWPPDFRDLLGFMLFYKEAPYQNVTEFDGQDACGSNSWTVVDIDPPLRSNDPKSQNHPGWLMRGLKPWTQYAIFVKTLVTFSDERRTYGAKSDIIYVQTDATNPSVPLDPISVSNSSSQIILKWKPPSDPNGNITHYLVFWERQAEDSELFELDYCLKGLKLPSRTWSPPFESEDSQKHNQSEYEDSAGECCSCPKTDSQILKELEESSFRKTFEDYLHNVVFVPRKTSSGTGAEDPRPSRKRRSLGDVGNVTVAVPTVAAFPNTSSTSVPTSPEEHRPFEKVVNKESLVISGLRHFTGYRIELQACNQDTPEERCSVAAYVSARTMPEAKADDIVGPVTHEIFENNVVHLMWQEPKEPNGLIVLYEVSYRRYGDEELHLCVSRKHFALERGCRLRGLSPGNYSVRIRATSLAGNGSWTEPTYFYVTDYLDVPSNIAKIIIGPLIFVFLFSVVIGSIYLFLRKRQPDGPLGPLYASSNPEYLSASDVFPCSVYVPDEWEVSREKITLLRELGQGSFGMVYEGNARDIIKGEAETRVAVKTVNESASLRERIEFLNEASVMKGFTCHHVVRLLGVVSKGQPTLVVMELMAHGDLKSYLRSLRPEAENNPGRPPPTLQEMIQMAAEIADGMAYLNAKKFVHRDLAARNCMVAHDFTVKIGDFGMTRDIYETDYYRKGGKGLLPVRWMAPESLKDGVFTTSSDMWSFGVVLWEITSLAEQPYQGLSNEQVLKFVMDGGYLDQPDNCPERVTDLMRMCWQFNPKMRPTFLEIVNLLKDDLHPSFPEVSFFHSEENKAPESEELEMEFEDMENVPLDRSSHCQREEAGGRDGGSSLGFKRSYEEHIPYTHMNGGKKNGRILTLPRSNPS
Sequence of α4β2 nicotinic acetylcholine receptor (P43681 29-627 limits assumed): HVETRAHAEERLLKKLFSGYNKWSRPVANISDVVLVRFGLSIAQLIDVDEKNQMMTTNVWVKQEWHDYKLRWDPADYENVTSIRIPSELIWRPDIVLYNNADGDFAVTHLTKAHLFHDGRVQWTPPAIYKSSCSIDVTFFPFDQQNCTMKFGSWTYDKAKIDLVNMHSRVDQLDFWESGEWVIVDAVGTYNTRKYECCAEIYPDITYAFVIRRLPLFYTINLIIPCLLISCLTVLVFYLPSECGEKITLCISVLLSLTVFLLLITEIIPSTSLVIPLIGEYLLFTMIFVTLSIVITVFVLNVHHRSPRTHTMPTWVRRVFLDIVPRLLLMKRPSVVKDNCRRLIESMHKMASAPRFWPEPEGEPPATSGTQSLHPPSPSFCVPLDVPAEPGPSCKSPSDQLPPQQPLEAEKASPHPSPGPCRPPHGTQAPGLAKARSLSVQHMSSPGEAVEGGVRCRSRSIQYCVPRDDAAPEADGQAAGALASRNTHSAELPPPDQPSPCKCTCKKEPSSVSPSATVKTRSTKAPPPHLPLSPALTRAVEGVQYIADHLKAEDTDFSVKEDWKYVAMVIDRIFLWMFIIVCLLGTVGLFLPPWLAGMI
Sequence of α4β2 nicotinic acetylcholine receptor (P17787 26-502): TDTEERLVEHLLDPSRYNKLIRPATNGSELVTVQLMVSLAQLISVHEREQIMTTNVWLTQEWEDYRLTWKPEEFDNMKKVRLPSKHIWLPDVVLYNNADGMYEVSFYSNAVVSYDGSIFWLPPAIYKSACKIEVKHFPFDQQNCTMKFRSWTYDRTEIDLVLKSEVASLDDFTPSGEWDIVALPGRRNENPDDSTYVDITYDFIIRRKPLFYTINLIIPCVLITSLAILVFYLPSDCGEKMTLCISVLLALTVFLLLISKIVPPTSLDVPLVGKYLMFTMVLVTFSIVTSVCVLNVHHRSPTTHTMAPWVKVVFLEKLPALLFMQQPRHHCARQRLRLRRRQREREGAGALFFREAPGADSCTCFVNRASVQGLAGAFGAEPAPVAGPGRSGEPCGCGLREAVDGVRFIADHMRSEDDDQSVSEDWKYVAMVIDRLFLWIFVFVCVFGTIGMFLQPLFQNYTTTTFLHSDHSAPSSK

Structure (SMILES): CN1CCN(c2ccc(NC(=O)c3ccc(C#N)o3)c(N3CCCCC3)c2)CC1 [CPPC, 5-cyano-N-(4-(4-methylpiperazin-1-yl)-2-(piperidin-1-yl)phenyl)furan-2-carboxamide]
displacement of [^3H]CPPC binding (CSF-1R [1]; 10 μM unlabeled CPPC, LPS rodent brain tissue): up to 50%
% inhibition of [^3H]CPPC binding (signal-to-noise) (CSF-1R [1]; 7-day post-LPS rat brain, 10 μM unlabeled CPPC, [^3H]CPPC 3.5 nM): 49.9 ± 2.9%
inhibition of [^3H]CPPC binding (CSF-1R [1]; [18]): 60%
pIC50 (CSF-1R [2]): 8.03
hillslope (nH) (CSF-1R [2]; CPPC concentration curve vs [^3H]CPPC in i.p. LPS spleen): 0.46
inhibition of [^3H]CPPC binding (CSF-1R [2]; i.p. LPS mouse spleen (n = 6), 10 μM competitor, [^3H]CPPC 3 nM): 85% and > 80%
kinase targets with off-target binding (403 known kinases): 204 of 403
pIC50 [3]: 5.23
pIC50 [4]: 5.31
pIC50 [5]: 5.19
pIC50 (insulin receptor): 7.15
pIC50 [6]: 7.66
pIC50 [7]: 7.13
ratio of total baseline binding to the inhibited condition (CSF-1R [8]): 1.7–2.7
concentration of off-target binding (Kit): less than 0.1 μM
concentration of off-target binding (Axl): less than 0.1 μM
concentration of off-target binding (TrkA): less than 0.1 μM
concentration of off-target binding (Flt-3): less than 0.1 μM
concentration of off-target binding (IRKβ): less than 0.1 μM

Structure (SMILES): FC(F)(F)c1ccc(CNc2ccc(Cc3c[nH]c4ncc(Cl)cc34)cn2)cn1 [PLX3397, 5-((5-chloro-1H-pyrrolo[2,3-b]pyridin-3-yl)methyl)-N-((6-(trifluoromethyl)pyridin-3-yl)methyl)pyridin-2-amine]
inhibition of [^3H]CPPC binding (CSF-1R [1]; [18]): 15%
affinity for c-kit (c-kit): 20 nM
presence in cerebrospinal fluid [9]: observed in cerebrospinal fluid, albeit at low concentrations
affinity for CSF-1R (CSF-1R [10]): 10 nM

Structure (SMILES): CN1CCN(c2ccc(NC(=O)c3ccc(C#N)o3)c(N3CCCCC3)c2)CC1 [[^3H]CPPC, [^3H] 5-cyano-N-(4-(4-methylpiperazin-1-yl)-2-(piperidin-1-yl)phenyl)furan-2-carboxamide]
pKd (CSF-1R [2]; [19]): 8.37

[^3H]CPPC binding, contralateral hemisphere (CSF-1R [1]; [20]): 17.9 ± 1.1 nCi/mg
[^3H]CPPC binding, ipsilateral hemisphere (CSF-1R [1]; [20]): 18.9 ± 1.7 nCi/mg
saturability of [^3H]CPPC binding (CSF-1R [1]; 30-day LPS rat brain sections, radioligand concentration up to 40 nM): failed to saturate
total binding of [^3H]CPPC (CSF-1R [1]; [18]): 15 nCi/mg
specific signal of [^3H]CPPC (CSF-1R [11]): ~ 60%
Bmax (CSF-1R [2]; [19]): 1339 fmol/mg tissue
baseline radioligand binding of [^3H]CPPC (CSF-1R [2]; i.p. LPS mouse spleen, [^3H]CPPC 3 nM): 100 nCi/mg
specific binding under No-Wash Assay conditions (CSF-1R [12]): lack of specific binding
rate of decomposition [13]: less than 3%
Structure (SMILES): [3H]C([3H])([3H])N1CCN(c2ccc(NC(=O)c3ccc(C#N)o3)c(N3CCCCC3)c2)CC1 [[^3H]CPPC, [^3H] 5-cyano-N-(4-(4-methylpiperazin-1-yl)-2-(piperidin-1-yl)phenyl)furan-2-carboxamide]

Structure (SMILES): COc1ccccc1CN(C(C)=O)c1cnccc1Oc1ccccc1 [[^3H]PBR28]
Bmax (TSPO [14]; [^3H]PBR28 saturation, ipsilateral hemisphere of 30-day LPS rat brain): 620.7 fmol/mg
[^3H]PBR28 specific binding, contralateral hemisphere (TSPO [14]; rats sacrificed 7-days post-surgery): 29.0 ± 3.1 nCi/mg
[^3H]PBR28 specific binding, ipsilateral hemisphere (TSPO [14]; rats sacrificed 7-days post-surgery, mean ± sd): 83.5 ± 48.9 nCi/mg
[^3H]PBR28 specific binding, contralateral hemisphere (TSPO [14]; [21]): 14.0 ± 2.36 nCi/mg
[^3H]PBR28 specific binding, ipsilateral hemisphere (TSPO [14]; [21]): 36.2 ± 4.07 nCi/mg
[^3H]PBR28 binding density (TSPO [15]; areas of decreased immunostaining for inflammatory cells): 620 MDC/mm^2
relative target density ([^3H]PBR28 specific signal) (TSPO [15]; region of the tumor and immediately proximal areas): 250500 MDC/mm^2
Bmax (TSPO [16]; [22]): 14771 fmol/mg tissue
pKd (TSPO [16]; [22]): 8.62
specific binding (TSPO [16]; defined using unlabeled 10 μM FEPPA, i.p. LPS mouse spleen): 99 ± 0.03%
specific binding under No-Wash Assay conditions (TSPO [17]): > 60%
